Assay results as given in ChEMBL document CHEMBL1142228, “Alternative chemical modifications reverse the binding orientation of a pharmacophore scaffold in the active site of macrophage migration inhibitory factor” (J Biol Chem, 2007).

Biological target: T1, Macrophage migration inhibitory factor (Homo sapiens, UniProt P14174)
T1 sequence (P14174 whole entry): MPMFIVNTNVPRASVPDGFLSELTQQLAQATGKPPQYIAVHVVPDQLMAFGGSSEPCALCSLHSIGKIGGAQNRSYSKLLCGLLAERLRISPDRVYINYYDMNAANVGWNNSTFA
Assay: Inhibition of MIF-mediated dopachrome tautomerase activity
Details: not given
Summary of the method: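 l-Dopachrome methyl ester substrate (2.4 mm prepared stock, from sodium periodate oxidation of l-3,4-dihydroxyphenylalanine methyl ester) added to recombinant MIF (50 nm) in 50 mm potassium phosphate, pH 6, 0.5 mm EDTA at room temperature.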

Row | Structure (SMILES) | IC50
1 | O=C(O/N=C/c1ccc(O)cc1)C1CC=CCC1 (stereo not drawn) | 3.4 µM
2 | CCCCC(=O)O/N=C/c1ccc(O)cc1 | 14.5 µM
3 | CC(C)C(=O)O/N=C/c1ccc(O)cc1 | 25 µM
4 | O=C(O/N=C/c1ccc(O)cc1)C1CCC1 | 11 µM
5 | O=C(O/N=C/c1ccc(O)cc1)c1ccccc1 | 7 µM
6 | O=C(O/N=C/c1ccc(O)cc1)C1CCCC1 | 4 µM
7 | CC(C)CC(=O)O/N=C/c1ccc(O)cc1 | 7 µM
8 | CC(C)(C)CC(=O)O/N=C/c1ccc(O)cc1 | 7 µM
9 | CC(=O)O/N=C/c1ccc(O)cc1 | 147 µM
10 | CC(C)(C)C(=O)O/N=C/c1ccc(O)cc1 | 113 µM
11 | O=C(CCC1CCCCC1)O/N=C/c1ccc(O)cc1 | 3 µM

System: Mus musculus
Assay: Increase in survival rate in cecal ligation and puncture-induced peritonitis mouse model administered twice a day after 24 hrs of sepsis induction at 3.5 mg/kg, ip for 3 days
Assay type: functional
Details: route intraperitoneal
Summary of the method: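 Mice anaesthetised with ketamine 100 mg/kg plus xylazine 8 mg/kg im. Cecum ligated below the ileocecal valve and punctured once with a 22-gauge needle. Post-surgery: Premaxin 0.5 mg/kg sc and saline 20 ml/kg sc. Dosing ip in 20% aqueous DMSO vehicle began 24 h post-CLP, twice daily for 3 days. n = 13 per group; survival followed 2 weeks.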

Row | Structure (SMILES) | survival at 3.5 mg/kg
12 | O=C(O/N=C/c1ccc(O)cc1)C1CCCCC1 | 70%

Biological target: Transcription factor p65 (Mus musculus) (UniProt Q04207)
Assay: Inhibition of NF-kappaB activation in LPS-induced mouse RAW264.7 cells by electrophoretic mobility shift assay
Details: not given

Sequence of Transcription factor p65 (Mus musculus) (Q04207 whole entry, looked up): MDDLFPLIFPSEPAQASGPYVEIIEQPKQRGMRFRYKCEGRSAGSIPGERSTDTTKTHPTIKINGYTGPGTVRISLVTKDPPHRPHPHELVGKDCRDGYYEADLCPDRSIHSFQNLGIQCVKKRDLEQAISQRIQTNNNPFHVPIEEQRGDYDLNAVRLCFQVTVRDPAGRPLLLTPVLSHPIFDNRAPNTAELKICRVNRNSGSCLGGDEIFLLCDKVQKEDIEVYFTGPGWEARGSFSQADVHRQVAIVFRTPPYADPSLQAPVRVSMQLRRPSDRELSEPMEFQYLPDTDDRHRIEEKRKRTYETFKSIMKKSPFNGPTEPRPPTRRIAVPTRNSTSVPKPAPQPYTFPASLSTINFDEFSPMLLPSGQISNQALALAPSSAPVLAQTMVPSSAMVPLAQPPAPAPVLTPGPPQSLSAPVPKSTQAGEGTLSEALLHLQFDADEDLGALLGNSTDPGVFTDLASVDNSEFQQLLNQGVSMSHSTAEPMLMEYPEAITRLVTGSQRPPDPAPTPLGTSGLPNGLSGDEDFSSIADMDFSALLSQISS

Row | Structure (SMILES) | Activity
13 | O=C(O/N=C/c1ccc(O)cc1)C1CCCCC1 | Dose-dependent effect
